Data: ChEMBL document CHEMBL1140291, “Quinic acid derivatives as sialyl Lewis(x)-mimicking selectin inhibitors: design, synthesis, and crystal structure in complex with E-selectin” (J Med Chem, 2005)
pIC50: −log10 of the molar value.

Key:
[1] = Area under curve in rat ( 20 mg/kg iv ); type: ADME, organism-based; set-up: dose 20 mg/kg, route intravenous; details: in vivo
Method in brief: (§1)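 Single 20 mg/kg iv bolus (10 mg/mL in 50% DMSO/50% PEG400). Blood drawn at 5 min and 0.5, 0.75, 1, 2, 4, 7, 24 h, with saline replacing lost volume. Plasma precipitated with CH3CN and analysed by LC/MS. Linear trapezoid noncompartmental analysis.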

[2] = (§2) Anti-inflammatory activity as selectin-mediated rolling of human neutrophils on stimulated human umbilical vein endothelial cells; type: functional, cell-based; details: endothelial cell
Method in brief: (§3)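 Parallel plate flow chamber; human neutrophils rolled over confluent HUVEC monolayers activated with […] just before the run to raise surface P-selectin. Rolling cells counted by digital imaging/videotape, averaged over 10 fields on each of three monolayers per test article. Active compounds titrated for IC50. Glycyrrhizin trisodium salt as positive control.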

P-selectin = biological target: T1, P-selectin (Homo sapiens, UniProt P16109); experiment: Inhibitory concentration against selectin P in Biacore assay
T1 sequence (P16109 whole entry): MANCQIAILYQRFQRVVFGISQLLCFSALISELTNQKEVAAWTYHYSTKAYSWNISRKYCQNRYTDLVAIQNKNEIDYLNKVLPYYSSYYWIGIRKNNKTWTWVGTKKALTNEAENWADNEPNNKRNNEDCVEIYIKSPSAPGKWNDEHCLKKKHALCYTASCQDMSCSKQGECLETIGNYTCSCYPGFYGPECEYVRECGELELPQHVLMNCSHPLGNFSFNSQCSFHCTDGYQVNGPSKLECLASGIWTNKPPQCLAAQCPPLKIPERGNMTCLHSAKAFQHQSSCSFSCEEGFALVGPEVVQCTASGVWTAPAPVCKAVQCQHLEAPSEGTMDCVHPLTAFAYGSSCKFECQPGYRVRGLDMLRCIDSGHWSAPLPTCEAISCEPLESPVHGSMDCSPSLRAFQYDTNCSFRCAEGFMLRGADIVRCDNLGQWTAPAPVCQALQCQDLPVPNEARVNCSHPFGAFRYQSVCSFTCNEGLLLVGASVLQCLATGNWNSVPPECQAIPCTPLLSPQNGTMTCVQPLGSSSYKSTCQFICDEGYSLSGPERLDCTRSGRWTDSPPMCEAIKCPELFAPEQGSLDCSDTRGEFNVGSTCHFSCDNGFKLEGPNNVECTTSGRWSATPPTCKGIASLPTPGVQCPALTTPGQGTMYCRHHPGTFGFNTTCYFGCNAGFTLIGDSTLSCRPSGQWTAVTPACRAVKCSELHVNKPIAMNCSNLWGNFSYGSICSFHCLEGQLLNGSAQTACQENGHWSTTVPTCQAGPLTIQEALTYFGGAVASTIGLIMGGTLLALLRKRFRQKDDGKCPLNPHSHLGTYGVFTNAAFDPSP
Method in brief: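 SPR at 25 °C. Biotinylated monomeric truncated human PSGL-1 (19ek) was immobilised on a streptavidin chip. Compounds were preincubated 1 h with 500 nM monomeric P-selectin (P-LE) in HEPES/NaCl/1 mM CaCl2/MgCl2/0.05% P40/10% DMSO, then injected at 0–6 mM in duplicate, at least two runs. IC50 was extrapolated from the RU vs concentration plot after blank and reference subtraction.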

[3] = Clearance observed in rat ( 20 mg/kg iv ); type: ADME, organism-based; set-up: dose 20 mg/kg, route intravenous; details: in vivo; method in brief: as §1
[4] = Maximum concentration observed in rat ( 20 mg/kg iv ); type: ADME, organism-based; set-up: dose 20 mg/kg, route intravenous; details: in vivo; method in brief: as §1
[5] = as §2; type: functional, cell-based; details: endothelial cell; remark: listed apart in the source
Method in brief: as §3, with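 “article.” for “article. Active compounds titrated for IC50.”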

| AUC [1] [µM·h] | pIC50 [2] | pIC50 (P-selectin) | clearance [3] [mL/min/kg] | Cmax [4] [µM] | pIC50 [5] | Structure (SMILES) |
| --- | --- | --- | --- | --- | --- | --- |
| 219 | 3.20 | 2.00 | 4 | 212 | – | O=C(O)[C@]1(OCc2ccc(-c3ccccc3C(F)(F)F)cc2)C[C@@H](O)[C@@H](O)[C@H](O)C1 |
| – | – | ≥ 5.70 | – | – | 3.00 | O=C(O)[C@]1(OCc2ccccc2-c2cccc3c2Sc2ccccc2S3)C[C@@H](O)[C@@H](O)[C@H](O)C1 |
